Source: PubChem
ZTA DNA inh – ZTA (EBV) inhibition in EBNA-1 counter-screen | 320,000 tested, 0.15% active | inhibition, % at 11 µM | ZTA-DNA binding, fluorescence polarization; in the data active = inhibition above about 33%
Target sequence (P03206 whole entry, looked up): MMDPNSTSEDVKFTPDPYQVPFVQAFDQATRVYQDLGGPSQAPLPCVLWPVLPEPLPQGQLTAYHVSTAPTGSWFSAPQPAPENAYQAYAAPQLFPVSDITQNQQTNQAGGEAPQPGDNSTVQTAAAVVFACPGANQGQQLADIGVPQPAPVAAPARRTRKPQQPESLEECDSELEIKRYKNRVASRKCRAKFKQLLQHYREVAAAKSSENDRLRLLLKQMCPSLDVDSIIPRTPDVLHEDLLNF
EBNA-1 inhibitor – blocks EBNA-1 binding to DNA | EBNA-1 DNA binding, fluorescence polarization | inhibition, % at 14.8 µM | 300,000 tested, 0.34% active | AID 1950; in the data active = inhibition above about 28%
HCV NS3 hel inh – inhibitors of Hepatitis C virus NS3 helicase; NS3 helicase DNA unwinding, Cy5 molecular beacon fluorescence; inhibition, % at 10.9 µM; 290,000 tested, 0.56% active; AID 1800;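 active = inhibition above the mean of all tested compounds plus 3 SD, set per campaign, cut at about 35% in these data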;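 note: 0% = DMSO wells and 100% = thioflavine S control wells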
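Material: hepatitis C virus NS3 helicase domain fragment enzyme; measured by: Cy5 fluorescence, 0 and 60 min reads; control set: DMSO and thioflavine S; incubation: 60 min unwinding reaction at 25 °C after ATP addition; read-out basis: % inhibition from 60/0 min fluorescence ratio, DMSO 0%, thioflavine S 100%; repeats: singlicate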
DNA FID counter-1 – counter-screen for HCV NS3 helicase inhibitors: DNA intercalator displacement; DNA fluorescent intercalator displacement, fluorescence; inhibition, % at 7.9 µM; 290,000 tested, 0.17% active; AID 1845;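 note: 0% = vehicle and 100% = reference compound; higher means more ethidium bromide displaced from hairpin DNA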
GPR7 antag – antagonists of human GPR7 (neuropeptides B/W receptor 1) | P48145 | GPR7-expressing cells, fluorescence antagonist assay | inhibition, % at 4.4 µM | 290,000 tested, 1.1% active; in the data active = inhibition above about 16%, passing the limit was not always enough;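 note: cells stimulated with the agonist NPW; 0% = agonist with vehicle and 100% = vehicle without agonist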
Target sequence (P48145 whole entry, looked up): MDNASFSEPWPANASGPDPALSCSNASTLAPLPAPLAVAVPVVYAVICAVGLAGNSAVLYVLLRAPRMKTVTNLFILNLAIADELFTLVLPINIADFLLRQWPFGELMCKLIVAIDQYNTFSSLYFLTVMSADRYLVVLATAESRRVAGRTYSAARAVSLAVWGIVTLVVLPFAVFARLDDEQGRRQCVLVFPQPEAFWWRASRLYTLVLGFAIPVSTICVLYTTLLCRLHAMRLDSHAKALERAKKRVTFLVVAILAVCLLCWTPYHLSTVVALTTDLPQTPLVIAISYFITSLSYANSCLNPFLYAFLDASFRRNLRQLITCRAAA
NS3 helicase cf – HCV NS3 helicase inhibition, confirmation assay; shares compounds with HCV NS3 hel inh; NS3 helicase DNA unwinding, Cy5 molecular beacon fluorescence; inhibition, % at 10.9 µM; 1,600 tested, 31% active; AID 1943;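 active = inhibition above the mean of all tested compounds plus 3 SD, cutoff set per campaign, cut at about 36% in these data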
DNA FID counter-2 – counter-screen for HCV NS3 helicase inhibitors: DNA intercalator displacement. shares compounds with HCV NS3 hel inh. inhibition, % at 7.9 µM. 1,600 tested, 4% active. DNA fluorescent intercalator displacement, fluorescence;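 note: 0% = vehicle and 100% = reference compound; higher means more displacement of ethidium bromide from the DNA hairpin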
DNA FID DR – displaces fluorescent intercalator from DNA, HCV helicase counter-screen; shares compounds with HCV NS3 hel inh; fluorescent intercalator displacement from DNA, fluorescence; IC50, µM; 120 tested, under 10 active; AID 2172; call rule not given here
The depositor's hits bear a star; i = inactive; . = no result given; + = active, no number. Rows were chosen to be rich in hits. Some 2% of all compounds tested hit in one or more screens of this group. Cut-off read from the data, not from the text of the source, unless noted: active = inhibition above about 37%; inactive = the rest.

SMILES | ZTA DNA inh | EBNA-1 inhibitor | HCV NS3 hel inh | DNA FID counter-1 | GPR7 antag | NS3 helicase cf | DNA FID counter-2 | others
COC/C=C/C1=CC2=CC(=O)C(C)(OC(=O)c3cnc4ccccc4n3)C(=O)C2=CN1C1CCCCC1 (stereo unspecified) | -3 | 0 | 38* | -21 | -4 | 10 | -13
CCOc1ccc(NC(=O)Cc2c(C(=O)O)n(C)c3ccccc23)cc1 | 2 | 1 | 0 | -25 | -10 | . | .
Cc1cc2c3c([nH]c2cc1S(=O)(=O)NCc1ccc(CN2CCCCCC2)o1)CCCC3=O | 9 | 2 | 2 | 5 | -10 | . | .
O=C(COc1ccccc1)N=C1SC2CS(=O)(=O)CC2N1c1cccc(F)c1 (stereo unspecified) | -6 | -5 | -8 | -13 | 4 | . | .
CC1CC(C)CN(C(=O)C2CCN(S(=O)(=O)c3c(Cl)cccc3Cl)CC2)C1 (stereo unspecified) | -9 | 0 | -14 | -45 | -13 | . | .
O=c1cc2oc3cc(O)c(O)cc3c(-c3ccccc3O)c-2cc1O | . | . | 51* | -68 | -7 | 102* | -76
CCCn1c(C(C)Nc2nc(-c3cc(Cl)c(N)c(Cl)c3)cs2)nc2cc(Cl)c(N3CCCCC3)cc21 (stereo unspecified) | 6 | 6 | 25 | -15 | -19 | . | .
COc1ccc(N=C2NC(=O)/C(=C\C=C\c3ccco3)S2)cc1 | . | . | 46* | -16 | -9 | 36* | 8 | DNA FID DR=>79
Cc1ccc(NC(=O)CSc2nnc(-c3ccco3)c(-c3ccco3)n2)cc1 | -2 | -5 | 42* | -6 | 9 | 87* | 19
O=S(=O)(NCC(c1cccnc1)N1CCN(Cc2ccccc2)CC1)c1cc(F)ccc1F (stereo unspecified) | -7 | 11 | -26 | 2 | 0 | . | .
S=C(NCc1ccncc1)Nc1cccc(Cl)c1 | 14 | -1 | -10 | 3 | -12 | . | .
O=C(N/N=C/c1c(O)ccc2ccccc12)c1cccnc1 | 1 | -25 | 87* | -10 | 23 | 29 | -18
O=C(O)CCC(=O)N1N=C(c2c(-c3ccccc3)c3cc(Cl)ccc3[nH]c2=O)CC1c1ccco1 (stereo unspecified) | -2 | -6 | 41* | -49 | -8 | 48* | -17
Cc1cc2c3c([nH]c2cc1S(=O)(=O)N1CCC2(CC1)OCCO2)CC(C)(C)CC3=O | 2 | -13 | -3 | -34 | -20 | . | .
CC1CCCCC1Nc1ncnc2sccc12 (stereo unspecified) | 7 | 2 | 0 | -6 | -12 | . | .
CCOC(=O)C1CCN(S(=O)(=O)c2ccc(CNC(=O)c3ccccc3)s2)CC1 | 6 | -15 | -4 | -20 | 13 | . | .
CCNc1ccccc1CP(=O)(c1ccccc1)c1ccccc1O (stereo unspecified) | 0 | 10 | 64* | -37 | 1 | -1 | 7
CCOc1ccccc1-n1c(SCC(=O)N2CCOCC2)nc2ccccc2c1=O | -14 | -17 | -6 | -25 | -1 | . | .
CS(=O)(=O)c1nc(-c2ccc(Br)cc2)cc(-c2ccccc2)c1C#N | 14 | -13 | 1 | -4 | 6 | . | .
COCCn1c(=O)[nH]c(=O)c2c1nc(-c1ccc(-c3ccc(Cl)cc3[N+](=O)[O-])o1)n2Cc1ccccc1 | -9 | -7 | 36* | -25 | -14 | -6 | -38
CCOC(=O)N1CCN(C(=O)C2CC(=O)N(Cc3ccc(OC)cc3)C2)CC1 (stereo unspecified) | -3 | 1 | 0 | -13 | -14 | . | .
CCCC(NC(=O)COc1cc2c(c3oc(=O)c(C)c(C)c13)CCC(C)(C)O2)C(=O)O (stereo unspecified) | -3 | -11 | 55* | -15 | -3 | 0 | -2
CCCCn1c(/C=C/c2ccco2)nc2ccccc21 | -34 | -7 | 44* | -24 | -8 | -14 | -9
CCOc1ccc(/C=c2\sc3nc(-c4ccco4)nn3c2=O)cc1OCC | 4 | 4 | 38* | -37 | -2 | 47* | -27 | DNA FID DR=>79
COc1cccc(OC)c1C(=O)OCC(=O)NC1CCCCCC1 | -4 | . | . | . | . | . | .
SMILES | ZTA DNA inh | EBNA-1 inhibitor | HCV NS3 hel inh | DNA FID counter-1 | GPR7 antag | NS3 helicase cf | DNA FID counter-2 | others
Cc1cccc(OCC(=O)Nc2cc(NC(=O)COc3cccc(C)c3)cc(C(=O)O)c2)c1 | 0 | 3 | 41* | -21 | 24 | 63* | -23
Cc1ccc(C(=O)CSc2nc(-c3ccccc3)ccc2C#N)cc1 | -1 | -5 | 8 | -6 | -8 | . | .
COc1ccc(CNC(=O)COC(=O)c2c(NC(C)=O)sc(C)c2C)cc1 | 11 | . | . | . | . | . | .
CCN(CC)c1ccc2c(-c3ccc(S(=O)(=O)O)cc3S(=O)(=O)[O-])c3ccc(=[N+](CC)CC)cc-3oc2c1 | + | 200* | 51* | . | 70* | 84* | .
COc1ccc(N2CCN(C(=S)Nc3cc(C)cc(C)c3)CC2)cc1 | 12 | 12 | 4 | -1 | -13 | . | .
CCc1cc2c(=O)n(Cc3ccco3)c(SCc3c(C)noc3C)nc2s1 | -4 | 7 | 51* | -48 | 6 | 48* | -30 | DNA FID DR=>79
CC(C)N(C(=O)CSc1nn2c(=O)c(C(C)(C)C)nnc2s1)c1ccccc1 | -6 | -10 | 5 | -13 | -7 | . | .
CCOC(=O)c1c(NC(=O)C2C3C=CC(C3)C2C(=O)O)sc2c1CCCC2 (stereo unspecified) | -8 | 0 | 30 | -44 | -8 | . | .
COc1cc(/C=C2/SC(=S)N(Cc3ccccc3)C2=O)ccc1OCC(=O)O | 4 | 2 | 37* | -25 | -2 | 35 | 32
Cc1ccc2c(c1)NC(C(C)(C)C)CO2 (stereo unspecified) | -15 | -5 | 85* | 7 | -15 | -2 | 15
Cc1cccc(N2C(=O)C(O)=C(C(=O)c3cccs3)C2c2ccc(C(C)C)cc2)n1 (stereo unspecified) | 5 | 12 | 55* | -35 | -13 | 78* | -10 | DNA FID DR=>79
O=C(NC1CC2CCCC(C1)N2Cc1ccccc1)c1ccc([N+](=O)[O-])cc1 (stereo unspecified) | . | . | -8 | 9 | -5 | . | .
COCCn1c(=NC(=O)c2cc(-c3cccs3)nc3ccccc23)sc2cc(S(N)(=O)=O)ccc21 | 12 | 5 | 64* | -8 | 0 | -3 | 0
CC(CC(=O)O)CC(=O)Nc1cc(C(F)(F)F)cc(C(F)(F)F)c1 (stereo unspecified) | 0 | 1 | 45* | -9 | -17 | 5 | 5
Cc1cc2nc(=O)c(/C=C3\C=Nc4ccccc43)c(N)n2o1 | 10 | 4 | 43* | -5 | 2 | -4 | 16
Cc1cc(S(=O)(=O)N2CCCCC2)c(C)s1 | -15 | -11 | 67* | -7 | 3 | -10 | -5
COc1ccccc1Nc1cc(C(=O)NCCCN2CCOCC2)c2ccccc2n1 | -3 | -15 | -4 | 19 | 16 | . | .
COc1ccc(OC)c(/C=C2\NC(=O)NC2=O)c1 | -13 | -9 | 13 | -4 | -2 | . | .
